Experimental data as given in ChEMBL document CHEMBL4480464, “Bioactive Dimeric Acylphloroglucinols from the Mexican Fern Elaphoglossum paleaceum” (J Nat Prod, 2019).
The source made the active and inactive calls. No cut-off for these calls is given here.

Key:
[1] = test system: MCF7; assay: Cytotoxicity against human MCF7 cells measured after 72 hrs by sulforhodamine B assay; type: functional, cell-based; conditions: MCF7, 72 h
How it was run: (§1)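 Sulforhodamine B assay on human cancer lines in RPMI-1640 with 10% FBS, 104 cells/mL, 37 °C, 5% CO2. Treated in triplicate at about 70% confluence with 0.16–20 μg/mL sample in DMSO for 72 h. IC50 taken as concentration giving 50% of control growth, from a log10 concentration versus % viable cells plot.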

[2] = test system: SiHa; assay: Cytotoxicity against human SiHa cells measured after 72 hrs by sulforhodamine B assay; type: functional, cell-based; how it was run: as §1
[3] = Cytotoxicity against human HF6 cells measured after 72 hrs by sulforhodamine B assay; type: functional, cell-based; how it was run: as §1
[4] = test system: PC-3; assay: Cytotoxicity against human PC3 cells measured after 72 hrs by sulforhodamine B assay; type: functional, cell-based; conditions: PC-3, 72 h; how it was run: as §1
[5] = Cytotoxicity against human HSF30 cells measured after 72 hrs by sulforhodamine B assay; type: cell-based
How it was run: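 HFS-30 normal human skin fibroblasts grown in DMEM with 10% FBS at 37 °C, 5% CO2. Treated in triplicate at about 70% confluence with 0.16–20 μg/mL sample in DMSO for 72 h. Sulforhodamine B read-out. IC50 is concentration giving 50% of control growth.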

[6] = Selectivity index, ratio of IC50 for human HSF30 cells to IC50 for human HF6 cells
How it was run: (§2)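 SI calculated as IC50 in HFS-30 fibroblasts divided by IC50 in each cancer line, all from the 72 h sulforhodamine B assay.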

[7] = molecular target: T1, Amine oxidase [flavin-containing] A (Rattus norvegicus, UniProt P21396); assay: Inhibition of Wistar rat brain MAOA using kynuramine as substrate preincubated for 15 mins followed by substrate addition and measured after 15 mins by fluorescence assay
T1 sequence (P21396 whole entry): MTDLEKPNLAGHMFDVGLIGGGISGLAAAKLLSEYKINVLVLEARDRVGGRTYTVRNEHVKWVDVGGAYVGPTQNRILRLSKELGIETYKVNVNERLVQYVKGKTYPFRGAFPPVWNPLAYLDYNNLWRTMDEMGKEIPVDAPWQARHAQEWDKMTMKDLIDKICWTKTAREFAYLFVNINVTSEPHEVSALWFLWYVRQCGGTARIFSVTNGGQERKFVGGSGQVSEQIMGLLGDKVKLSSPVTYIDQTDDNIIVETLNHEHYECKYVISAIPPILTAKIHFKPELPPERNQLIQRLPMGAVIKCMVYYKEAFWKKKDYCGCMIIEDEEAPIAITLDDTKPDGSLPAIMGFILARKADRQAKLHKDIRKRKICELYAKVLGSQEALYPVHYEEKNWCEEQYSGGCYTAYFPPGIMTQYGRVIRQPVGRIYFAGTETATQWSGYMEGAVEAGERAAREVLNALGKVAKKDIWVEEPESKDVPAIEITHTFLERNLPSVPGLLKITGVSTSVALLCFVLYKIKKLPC
How it was run: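 Unpurified mitochondrial homogenate from brains of male Wistar rats (180–220 g), adjusted to 2500 μg/mL protein in PBS pH 7.4. Sample from 10% DMSO stock, tested over 0.1–100 μg/mL. Enzyme and sample preincubated 15 min at 37 °C, kynuramine (1 mM) added, incubated 15 min at 37 °C, stopped with 2 M NaOH. Triplicate.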

[8] = molecular target: T2, Amine oxidase [flavin-containing] B (Rattus norvegicus, UniProt P19643); assay: Inhibition of Wistar rat brain MAOB using kynuramine as substrate preincubated for 15 mins followed by substrate addition and measured after 15 mins by fluorescence assay
T2 sequence (P19643 whole entry): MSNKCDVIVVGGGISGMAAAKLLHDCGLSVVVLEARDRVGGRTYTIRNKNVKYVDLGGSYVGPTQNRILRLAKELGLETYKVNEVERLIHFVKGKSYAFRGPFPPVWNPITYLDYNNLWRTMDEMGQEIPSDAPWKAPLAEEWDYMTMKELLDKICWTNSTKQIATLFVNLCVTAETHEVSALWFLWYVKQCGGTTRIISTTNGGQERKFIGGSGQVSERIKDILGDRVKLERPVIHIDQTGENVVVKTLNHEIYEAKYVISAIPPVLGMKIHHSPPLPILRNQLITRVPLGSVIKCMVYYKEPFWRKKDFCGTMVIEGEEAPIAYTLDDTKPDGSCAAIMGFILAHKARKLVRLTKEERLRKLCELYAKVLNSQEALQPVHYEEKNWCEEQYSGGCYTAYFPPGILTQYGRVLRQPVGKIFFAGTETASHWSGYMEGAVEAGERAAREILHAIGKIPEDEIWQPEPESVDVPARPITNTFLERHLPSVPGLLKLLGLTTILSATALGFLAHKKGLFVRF
How it was run: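 Enzyme: unpurified mitochondrial homogenate from brains (cerebellum removed) of adult male Wistar rats (180−220 g), adjusted to 2500 μg/mL protein in PBS pH 7.4. Samples dissolved in 10% DMSO, tested over 0.1−100 μg/mL. Kynuramine 1 mM substrate; pargyline 10 μM as MAO-B-selective reference. Both incubations at 37 °C; stopped with 2 M NaOH. 4-Hydroxyquinoline read at ex 315/em 380 nm. Triplicate; IC50 as mean ± standard error.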

[9] = species: Rattus norvegicus; assay: Selectivity index, ratio of IC50 for Wistar rat brain MAOB to Wistar rat brain MAOA
[10] = test system: RAW264.7; assay: Cytotoxicity against LPS-induced mouse RAW264.7 cells assessed as cell killing at 92 to 185 uM measured after 24 hrs by resazurin dye based fluorescence assay; conditions: raw264.7, 24 h
How it was run: (§3)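 After the 24 h LPS (1 μg/mL) plus compound exposure and nitrite sampling, RAW264.7 wells given fresh DMEM-F12 with 10% heat-inactivated FBS plus resazurin (2 mM stock). Incubated a further 10 h at 37 °C, 5% CO2. Viability read as resorufin fluorescence. Vehicle Tween 80. Three independent experiments, mean ± SD.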

[11] = test system: RAW264.7; assay: Cytotoxicity against LPS-induced mouse RAW264.7 cells assessed as effect on cell viability at 46 uM measured after 24 hrs by resazurin dye based fluorescence assay; conditions: raw264.7, 24 h; how it was run: as §3
[12] = test system: RAW264.7; assay: Antiinflammatory activity in mouse RAW264.7 cells assessed as inhibition of LPS-induced nitric oxide production at 46 uM after 24 hrs by Griess assay; type: functional, cell-based
How it was run: (§4)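 Murine RAW264.7 macrophages in DMEM-F12 with 10% heat-inactivated FBS, no antibiotics, 37 °C, 5% CO2. Cells (2 × 10^5 cells/mL) preincubated 1 h, then compound added in Tween 80 vehicle, then stimulated with LPS 1 μg/mL for 24 h. Nitrite in medium measured by Griess reagent, absorbance 540 nm, quantified against NaNO2 standard curve. Triplicate, mean ± SEM.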

[13] = Selectivity index, ratio of IC50 for human HSF30 cells to IC50 for human MCF7 cells; type: toxicity; conditions: HSF30 cells and MCF7 cells, read-out: Ratio IC50; how it was run: as §2
[14] = Selectivity index, ratio of IC50 for human HSF30 cells to IC50 for human SiHa cells; type: toxicity; conditions: HSF30 cells and SiHa cells, read-out: Ratio IC50; how it was run: as §2
[15] = Selectivity index, ratio of IC50 for human HSF30 cells to IC50 for human PC3 cells; type: toxicity; conditions: HSF30 cells and PC3 cells, read-out: Ratio IC50; how it was run: as §2
[16] = test system: RAW264.7; assay: Cytotoxicity against LPS-induced mouse RAW264.7 cells assessed as cell killing at 123 to 164 uM measured after 24 hrs by resazurin dye based fluorescence assay; conditions: raw264.7, 24 h; how it was run: as §3
[17] = Cytotoxicity against LPS-induced mouse RAW264.7 cells assessed as cell viability at 82 uM measured after 24 hrs by resazurin dye based fluorescence assay; conditions: LPS-induced RAW264.7 cells, read-out: Activity; how it was run: as §3
[18] = test system: RAW264.7; assay: Cytotoxicity against LPS-induced mouse RAW264.7 cells assessed as effect on cell viability at 41 uM measured after 24 hrs by resazurin dye based fluorescence assay; conditions: raw264.7, 24 h; how it was run: as §3
[19] = test system: RAW264.7; assay: Antiinflammatory activity in mouse RAW264.7 cells assessed as inhibition of LPS-induced nitric oxide production at 41 uM after 24 hrs by Griess assay; type: functional, cell-based; how it was run: as §4

Row | SMILES | IC50 [1] [nM] | IC50 [2] [nM] | IC50 [3] [nM] | IC50 [4] [nM] | IC50 [5] [nM] | Ratio IC50 [6] | IC50 [7] [nM] | IC50 [8] [nM] | Ratio IC50 [9] | Activity [10] [%] | Activity [11] | inhibition [12] | selectivity ratio [13] | selectivity ratio [14] | selectivity ratio [15] | Activity [16] [%] | viability at 24 h, 82 µM [17] [%] | Activity [18] | inhibition [19]
1 | CC(=O)O[C@H]1C(=O)[C@@]2(C)[C@H]([C@H](OC(=O)c3ccccc3)[C@]3(O)C[C@H](OC(=O)[C@H](O)[C@@H](NC(=O)c4ccccc4)c4ccccc4)C(C)=C1C3(C)C)[C@]1(OC(C)=O)CO[C@@H]1C[C@@H]2O [PACLITAXEL] | 50 | 1400 | 1600 | 150 | 2 | 0.001 | – | – | – | – | – | – | – | – | – | – | – | – | –
2 | CCCC(=O)c1c(OC)cc(O)c(CC2=C(O)[C@](C)(C/C=C(\C)CCC=C(C)C)C(O)=C(C(C)=O)C2=O)c1O | > 10000 | 6000 | > 10000 | 1700 | 9 | 0.0005 | 31000 | 4700 | 0.1 | 100 | Non-Toxic | Active | 0.0002 | 0.002 | 0.005 | – | – | – | –
3 | COc1cc([C@@H]2c3cc4c(cc3[C@H](O)[C@H]3COC(=O)[C@H]23)OCO4)cc(OC)c1OC [PODOFILOX] | 5 | 100 | 1000 | 200 | 2 | 0.002 | – | – | – | – | – | – | 0.45 | 0.02 | 0.11 | – | – | – | –
4 | C#CCN(C)Cc1ccccc1 [PARGYLINE] | – | – | – | – | – | – | – | 220 | – | – | – | – | – | – | – | – | – | – | –
5 | CCCC(=O)c1c(O)c(CC2=C(O)[C@](C)(C/C=C(\C)CCC=C(C)C)C(O)=C(C(C)=O)C2=O)c(O)c(CC=C(C)C)c1OC | > 10000 | 5600 | 6400 | 2900 | 80 | 0.013 | 1300 | 4400 | 3.5 | – | – | – | 0.0025 | 0.015 | 0.029 | 100 | 50 | Non-Toxic | Active
